Measurements as given in ChEMBL document CHEMBL2157989, “Synthesis and biological evaluation of antibody conjugates of phosphate prodrugs of cytotoxic DNA alkylators for the targeted treatment of cancer” (J Med Chem, 2012).

What was measured:
[1] = Prodrug activation assessed as enzyme-mediated compound dephosphorylation in presence of porcine intestine mucosa alkaline phosphatase P4002 at pH 7.4 by HPLC; settings: pig, isolated protein
[2] = Prodrug activation assessed as enzyme-mediated compound dephosphorylation in presence of bovine liver alkaline phosphatase P7034 at pH 7.4 by HPLC; settings: cattle, isolated protein
[3] = Solubility of the compound in 20% DMA and 80% buffer at pH 7 at 1.5 mg sonicated for 45 mins followed by centrifugation for 45 mins by UV/Vis spectroscopy; type: physicochemical
Summary of the method: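 About 1.5 mg of compound is sonicated for 45 min in pH 7.0 buffer containing 10% or 20% DMA, then centrifuged at 1400g for 45 min. Supernatant concentration is read by UV/vis at 340 nm. ε at pH 7.0 is 41500 M⁻¹ cm⁻¹ for DC1–SR₂ compounds and 34500 M⁻¹ cm⁻¹ for phosphate prodrugs.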

[4] = Prodrug activation assessed as enzyme-mediated compound dephosphorylation in presence of calf intestine mucosa alkaline phosphatase P79390 at pH 7.4 by HPLC; settings: cattle, isolated protein
[5] = Prodrug activation assessed as enzyme-mediated compound dephosphorylation in presence of calf intestine alkaline phosphatase P7923 at pH 7.4 by HPLC; settings: cattle, isolated protein
[6] = Prodrug conversion assessed as 5-(3-(Methyldisulfanyl)propanamido)-N-(2-((9aS)-4-oxo-2,4,9,9atetrahydro- 1H-benzo[e]cyclopropa[c]indole-2-carbonyl)-1H-indol- 5-yl)-1H-indole-2-carboxamide in cyclopropyl by HPLC analysis; type: physicochemical
[7] = Prodrug activation assessed as enzyme-mediated compound dephosphorylation in presence of human semen prostatic acid phosphatase P1649 at pH 7.4 by HPLC; settings: isolated protein
[8] = Solubility in ethanol at 1.5 mg sonicated for 45 mins followed by centrifugation for 45 mins by UV/Vis spectroscopy; type: physicochemical; settings: 0.75 h
Summary of the method: (§1)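 Solid compound (~1.5 mg) in the stated solvent was sonicated 45 min, then centrifuged at 1400g for 45 min. The supernatant concentration was read by UV/vis at 340 nm, using ε = 41500 M⁻¹ cm⁻¹ for the free phenols and 34500 M⁻¹ cm⁻¹ for the phosphate prodrugs (pH 7.0 values).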

[9] = Prodrug conversion assessed as 1-[S]-(Chloromethyl)-5-hydroxy-3-{{5-[5-(4-methyldithio-3,3- dimethyl butyryl)indol-2-yl-carbonyl amino]indole-2-yl}carbonyl}- 1,2-dihydro-3H-benz[e]indole formation in presence of porcine mucosa alkaline phosphatase at pH 7.4; type: physicochemical; settings: pig, isolated protein
[10] = Solubility in water containing 5% dioxane at 1.5 mg sonicated for 45 mins followed by centrifugation for 45 mins by UV/Vis spectroscopy; type: physicochemical; settings: 0.75 h
COLO 205 = test: Cytotoxicity against human COLO205 cells assessed as cell survival after 72 hrs by clonogenic assay; type: functional, cell-based; settings: COLO 205, 72 h
Summary of the method: (§2)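 Cells were kept in RPMI 1640 with 10% heat-inactivated FBS at 37 °C and 6% CO₂. They were plated at 1000–5000 cells/well and exposed to 0–3 nM test agent for 72 h. Medium was then replaced and colonies grew for 7–10 days in total after plating. Colonies were fixed and stained with 0.2% crystal violet in 10% formalin/PBS, then counted. Surviving fraction = colonies in treated wells / colonies in control wells; IC₅₀ was taken from this.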

[11] = Prodrug activation assessed as enzyme-mediated compound dephosphorylation in presence of human placenta alkaline phosphatase from P3895 at pH 7.4 by HPLC; settings: isolated protein
[12] = Solubility in hexane at 1.5 mg sonicated for 45 mins followed by centrifugation for 45 mins by UV/Vis spectroscopy; type: physicochemical; settings: 0.75 h; summary of the method: as §1
Ramos = test: Cytotoxicity against human Ramos cells assessed as cell survival after 72 hrs by clonogenic assay; type: functional, cell-based; summary of the method: as §2
HL-60 = test: Cytotoxicity against human HL60 cells assessed as cell survival after 72 hrs by clonogenic assay; type: functional, cell-based; settings: HL-60, 72 h; summary of the method: as §2
[13] = Prodrug conversion assessed as 1-[S]-(Chloromethyl)-5-hydroxy-3-{{5-[5-(4-methyldithio-3,3- dimethyl butyryl)indol-2-yl-carbonyl amino]indole-2-yl}carbonyl}- 1,2-dihydro-3H-benz[e]indole formation in presence of bovine liver alkaline phosphatase at pH 7.4; type: physicochemical; settings: cattle, isolated protein
[14] = Prodrug conversion assessed as 1-[S]-(Chloromethyl)-5-hydroxy-3-{{5-[5-(4-methyldithio-3,3- dimethyl butyryl)indol-2-yl-carbonyl amino]indole-2-yl}carbonyl}- 1,2-dihydro-3H-benz[e]indole formation in presence of rabbit intestine alkaline phosphatase at pH 7.4; type: physicochemical; settings: in vitro
[15] = Prodrug activation assessed as enzyme-mediated compound dephosphorylation in presence of bovine semen prostatic acid phosphatase P3147 at pH 7.4 by HPLC; settings: cattle, isolated protein
[16] = Prodrug conversion assessed as 1-[S]-(Chloromethyl)-5-hydroxy-3-{{5-[5-(4-methyldithio-3,3- dimethyl butyryl)indol-2-yl-carbonyl amino]indole-2-yl}carbonyl}- 1,2-dihydro-3H-benz[e]indole formation in presence of bovine kidney alkaline phosphatase at pH 7.4; type: physicochemical; settings: cattle, isolated protein
[17] = Solubility in water containing 5% acetone at 1.5 mg sonicated for 45 mins followed by centrifugation for 45 mins by UV/Vis spectroscopy; type: physicochemical; settings: 0.75 h
[18] = Prodrug conversion assessed as 1 - [ S ] - ( Ch l o r ome t h y l ) - 5 - h y d r o x y - 3 - { { 5 - [ 5 - ( 3 -methyldithiopropionyl)indol-2-yl-carbonyl amino]indole-2-yl}- carbonyl}-1,2-dihydro-3H-benz[e]indole formation in presence of rabbit intestine alkaline phosphatase at pH 7.4; type: physicochemical; settings: in vitro
[19] = Prodrug conversion assessed as 1 - [ S ] - ( Ch l o r ome t h y l ) - 5 - h y d r o x y - 3 - { { 5 - [ 5 - ( 3 -methyldithiopropionyl)indol-2-yl-carbonyl amino]indole-2-yl}- carbonyl}-1,2-dihydro-3H-benz[e]indole formation in presence of porcine mucosa alkaline phosphatase at pH 7.4; type: physicochemical; settings: pig, isolated protein

Drug metabolism [1]	Drug metabolism [2]	solubility at 0.75 h [3] [mM]	Drug metabolism [4]	Drug metabolism [5]	Drug metabolism [6]	Drug metabolism [7]	solubility [8]	Drug metabolism [9]	solubility [10]	Drug metabolism [11]	solubility [12]	Drug metabolism [15]	solubility [17]	SMILES	IC50 (COLO 205) [nM]	IC50 (Ramos) [nM]	IC50 (HL-60) [nM]	further results
Active	Active	> 6	Active	Active	Active	Active	Insoluble	Active	soluble	Active	Insoluble	Active	soluble	CSSC(C)(C)CCC(=O)Nc1ccc2[nH]c(C(=O)Nc3ccc4[nH]c(C(=O)N5C[C@@H](CCl)c6c5cc(OP(=O)(O)O)c5ccccc65)cc4c3)cc2c1	> 3	2	1.9	Drug metabolism [13]: Active; Drug metabolism [14]: Active; Drug metabolism [16]: Active
Active	Active	> 6	Active	Active	Active	Active	Insoluble	Active	soluble	Active	Insoluble	Active	soluble	CSSCCC(=O)Nc1ccc2[nH]c(C(=O)Nc3ccc4[nH]c(C(=O)N5C[C@@H](CCl)c6c5cc(OP(=O)(O)O)c5ccccc65)cc4c3)cc2c1	> 3	1.9	1.8	Drug metabolism [18]: Active; Drug metabolism [19]: Active
